Laboratory results: ChEMBL document CHEMBL1154048, “Design, synthesis and pharmacological evaluation of new 1-[3-(4-arylpiperazin-1-yl)-2-hydroxy-propyl]-3,3-diphenylpyrrolidin-2-one derivatives with antiarrhythmic, antihypertensive, and alpha-adrenolytic activity” (Eur J Med Chem, 2009)

Molecular target: T1, Adrenergic receptor alpha-2 (Rattus norvegicus, UniProt P22086+P19328+P22909)
T1 sequence (P22086 whole entry): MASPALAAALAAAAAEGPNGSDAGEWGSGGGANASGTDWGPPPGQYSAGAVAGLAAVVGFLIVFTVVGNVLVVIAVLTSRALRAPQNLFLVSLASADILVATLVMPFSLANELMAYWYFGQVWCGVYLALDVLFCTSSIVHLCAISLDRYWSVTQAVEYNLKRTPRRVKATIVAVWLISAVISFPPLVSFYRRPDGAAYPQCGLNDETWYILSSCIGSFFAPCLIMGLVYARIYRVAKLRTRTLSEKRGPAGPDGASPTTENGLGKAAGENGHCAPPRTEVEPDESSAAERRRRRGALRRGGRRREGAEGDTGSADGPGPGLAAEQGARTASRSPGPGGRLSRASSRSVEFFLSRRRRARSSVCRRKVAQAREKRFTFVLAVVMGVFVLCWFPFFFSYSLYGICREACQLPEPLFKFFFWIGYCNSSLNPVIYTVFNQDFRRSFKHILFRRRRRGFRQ
T1 sequence (P19328 whole entry): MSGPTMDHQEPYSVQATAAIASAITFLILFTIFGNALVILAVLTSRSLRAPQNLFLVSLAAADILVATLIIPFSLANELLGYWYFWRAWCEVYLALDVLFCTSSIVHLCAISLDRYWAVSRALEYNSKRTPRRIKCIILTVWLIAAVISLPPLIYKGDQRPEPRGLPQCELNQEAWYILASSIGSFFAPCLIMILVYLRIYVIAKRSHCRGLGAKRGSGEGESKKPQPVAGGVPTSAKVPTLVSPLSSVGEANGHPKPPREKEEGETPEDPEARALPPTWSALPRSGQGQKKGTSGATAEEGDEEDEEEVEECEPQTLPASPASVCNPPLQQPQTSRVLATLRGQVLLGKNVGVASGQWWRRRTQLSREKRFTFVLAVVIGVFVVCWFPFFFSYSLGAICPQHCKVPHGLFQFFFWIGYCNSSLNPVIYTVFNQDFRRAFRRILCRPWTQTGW
T1 sequence (P22909 whole entry): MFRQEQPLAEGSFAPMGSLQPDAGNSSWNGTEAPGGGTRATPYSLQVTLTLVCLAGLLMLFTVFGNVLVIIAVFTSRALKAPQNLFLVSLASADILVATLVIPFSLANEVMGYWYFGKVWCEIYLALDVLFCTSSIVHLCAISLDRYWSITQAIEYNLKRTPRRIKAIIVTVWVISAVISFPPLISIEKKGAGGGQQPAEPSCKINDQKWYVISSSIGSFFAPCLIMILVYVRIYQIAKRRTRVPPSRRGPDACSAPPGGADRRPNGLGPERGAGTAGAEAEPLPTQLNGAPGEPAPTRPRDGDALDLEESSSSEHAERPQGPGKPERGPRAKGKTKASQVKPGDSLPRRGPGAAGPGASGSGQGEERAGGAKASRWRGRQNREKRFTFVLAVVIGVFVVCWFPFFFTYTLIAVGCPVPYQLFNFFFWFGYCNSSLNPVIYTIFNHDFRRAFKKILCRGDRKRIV
Test: Displacement of [3H]clonidine from alpha2 adrenergic receptor in rat cerebral cortex by liquid scintillation counting
Assay type: tissue-based
In short: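 Rat cerebral cortex membranes were prepared in ice-cold 50 mM Tris–HCl pH 7.6 (20 000 × g, 20 min, 0–4 °C, washed twice). They were incubated with [3H]clonidine 2 nM and seven to eight compound concentrations (10^-11–10^-4 M), with excess unlabelled clonidine defining nonspecific binding. Samples were glass-fiber filtered and counted by liquid scintillation, in duplicate. Ki was calculated by Cheng–Prusoff.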

| pKi | SMILES |
| --- | --- |
| 6.51 | Cc1ccccc1N1CCN(CC(O)CN2CCC(c3ccccc3)(c3ccccc3)C2=O)CC1.Cl.Cl (stereo unspecified) |
| 6 | COc1ccc(N2CCN(CC(O)CN3CCC(c4ccccc4)(c4ccccc4)C3=O)CC2)cc1.Cl.Cl (stereo unspecified) |

The remaining lines, values behind:

| SMILES | pKi |
| --- | --- |
| Cl.Cl.O=C1N(CC(O)CN2CCN(c3ccccc3C(F)(F)F)CC2)CCC1(c1ccccc1)c1ccccc1 (stereo unspecified) | 5.29 |
| COc1ccccc1N1CCN(CC(O)CN2CCC(c3ccccc3)(c3ccccc3)C2=O)CC1.Cl.Cl (stereo unspecified) | 6.68 |
| CCOc1ccccc1N1CCN(CC(O)CN2CCC(c3ccccc3)(c3ccccc3)C2=O)CC1.Cl.Cl (stereo unspecified) | 6.38 |
| Cl.Cl.O=C1N(CC(O)CN2CCN(c3ccccc3)CC2)CCC1(c1ccccc1)c1ccccc1 (stereo unspecified) | 6.64 |
